Results pooled from the literature.
Protocols differ between the studies behind these lines.
Target: Serine/threonine-protein kinase PAK 6 (PAK6, Homo sapiens, UniProt Q9NQU5)

N#CCCc1ccc2c(c1)-c1[nH]c3ccc([N+](=O)[O-])cc3c1CC(=O)N2 — remaining signal (cell-free assay; 0.5 µM): 104%
Cn1c(=O)n(-c2ccc(C(C)(C)C#N)cc2)c2c3cc(-c4cnc5ccccc5c4)ccc3ncc21 — remaining activity (enzyme activity, inhibitor; 10 µM): 105%
O=C(NCc1ncc(C(F)(F)F)cc1Cl)c1ccc2c(c1)C1(CCS(=O)(=O)CC1)[C@@H](C1CC1)N2S(=O)(=O)c1ccc(F)cc1 — remaining binding (cell-free assay, competition with immobilised ligand; 1 µM): 100%
Cc1cc(NC(=O)c2cccc3cc(-c4cccc5[nH]nc(N)c45)ccc23)ccc1F — activity vs control (enzyme activity, inhibitor; 0.1 µM): 104%
CC/C(=N\NC(=O)NCc1cccc(O)c1)c1ccc(O)c(C)c1O — inhibition (enzyme activity, inhibitor; 0.1 µM): 1.5%
Nc1nc(Nc2ccccc2)sc1C(=O)c1c(F)cccc1F — remaining activity (enzyme activity, inhibitor; 10 µM): 87%
CC(=O)N1CCC(c2ccc(C(=O)NC3=NCCN3)cc2C(F)(F)F)CC1 — remaining binding (cell-free assay, competition with immobilised ligand; 1 µM): 100%
Cc1sc(C(=O)NC2COC2)cc1-n1cc(NC(=O)Nc2c(F)cccc2Cl)cn1 — remaining activity (enzyme activity, inhibitor; 10 µM): 99.9%
CCc1ccccc1C(=O)Nc1n[nH]c2c(C)c(F)c(C3C(C#N)=C(C)N(C)C(C)=C3C#N)cc12 — remaining binding (cell-free assay, competition with immobilised ligand; 1 µM): 93%
COc1cc(Nc2cnc(C#N)c(O[C@H](C)CN(C)C)n2)ncc1-c1cnn(C)c1 — remaining activity (enzyme activity, inhibitor, radiometric; 10 µM): 43%
CS(=O)(=O)NCC[C@H](NC(=O)c1cncc2c1cnn2-c1ccc(F)cc1)c1ccnc(S(C)(=O)=O)c1 — remaining binding (cell-free assay, competition with immobilised ligand; 1 µM): 100%
CC(C)(C)c1nc2c(s1)c1nc(N)ncc1c1ccc(NS(=O)(=O)c3c(F)cccc3F)c(F)c12 — remaining activity (enzyme activity, inhibitor, radiometric; 1 µM): 89%
Nc1ncnc2occ(-c3ccc(NC(=O)Nc4cc(C(F)(F)F)ccc4F)cc3)c12 — remaining signal (cell-free assay, inhibitor; 20 µM): 53%
CCOCCn1cc(C(=O)Nc2ccc(-n3nc(-c4cccnc4)cc3C(F)(F)F)cn2)ccc1=O — remaining binding (cell-free assay, competition with immobilised ligand; 1 µM): 100%
CCN(CC)CCNC(=O)c1c(C)[nH]c(/C=C2\C(=O)Nc3ccc(F)cc32)c1C — inhibition (enzyme activity, inhibitor; 0.3 µM): -11%
O=C1Nc2ccc(Cl)cc2C1=Cc1cc(Cl)c(O)c(Cl)c1 — remaining signal (cell-free assay; 0.5 µM): 97%
CNC(=O)c1cc(Oc2ccc(NC(=O)Nc3ccc(Cl)c(C(F)(F)F)c3)cc2)ccn1 — inhibition (enzyme activity, inhibitor; 0.3 µM): -33%
CCCS(=O)(=O)Nc1ccc(F)c(C(=O)c2c[nH]c3ncc(-c4ccc(Cl)cc4)cc23)c1F — inhibition (enzyme activity, inhibitor; 1 µM): < 20%
CC(C)(O)c1cncc(-c2nc3ccc(F)cc3n2C2CC2)c1 — remaining binding (cell-free assay, competition with immobilised ligand; 1 µM): 100%
FC(F)(F)Oc1cccc(-c2cnc3ccc(-c4ccncc4)nn23)c1 — activity vs control (enzyme activity, inhibitor, radiometric; 5 µM): 90%
